Assay type in all cases: functional
Assay [1] can be described thus: In vitro percent inhibition of ConA induced T-cell proliferation at the dose 10 ug/mL. In short, it runs like this:
(§1)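 Spleen cells sieved to single-cell suspension, red cells lysed with 0.16 M NH4Cl-Tris, washed, in RPMI-1640 + 10% FBS; seeded at 2.5×10^6/mL, stimulated with ConA 0.5 µg/mL, drug final 1, 10 or 100 µg/mL, triplicates; 72 h at 37 °C, [3H]thymidine 0.5 µCi for final 16 h; cpm counted; %inhibition = (control − drug)/control.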

In assay [2] the target is T1, Tumor necrosis factor (Mus musculus) (UniProt P06804).
T1 sequence (whole entry): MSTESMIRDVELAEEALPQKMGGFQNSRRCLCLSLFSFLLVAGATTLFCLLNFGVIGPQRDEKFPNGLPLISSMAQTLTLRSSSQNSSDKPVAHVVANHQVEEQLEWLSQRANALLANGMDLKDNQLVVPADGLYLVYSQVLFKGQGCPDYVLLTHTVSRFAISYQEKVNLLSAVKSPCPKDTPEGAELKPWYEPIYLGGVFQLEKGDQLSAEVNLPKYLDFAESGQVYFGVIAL
The assay is described as follows: In vitro percent inhibition of tumor necrosis factor, alpha secreted by macrophage at the dose 100 ug/mL. Summed up: (§2)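 RAW264.7 macrophages in RPMI 1640 with 10% FCS, 2 mM glutamine, gentamycin; seeded 2×10^5/mL, grown ~3 days to confluence at 37 °C, 5% CO2; LPS 10 µg/mL plus drug at final 1, 10 or 100 µg/mL for 24 h; supernatant TNF-α by ELISA; %inhibition = (control mean − drug mean)/control mean.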

Assay [3] in a line: In vitro percent inhibition of LPS induced B-cell proliferation at the dose 1 ug/mL. Summed up: (§3)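 Splenocyte single-cell suspension (red cells lysed, 0.16 M NH4Cl-Tris), RPMI-1640 + 10% FBS, 2.5×10^6/mL; LPS 10 µg/mL stimulation with drug at final 1, 10 or 100 µg/mL, triplicate wells; cultured 72 h, 37 °C, [3H]thymidine pulse 0.5 µCi last 16 h, β-counting; %inhibition = (control mean − drug mean)/control mean.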

Assay [4] can be described thus: In vitro percent inhibition of LPS induced B-cell proliferation at the dose 10 ug/mL. Summed up:
as §3

A short description of assay [5]: In vitro percent inhibition of ConA induced T-cell proliferation at the dose 100 ug/mL. In short, it runs like this:
as §1

The nature of assay [6]: In vitro percent inhibition of LPS induced B-cell proliferation at the dose 100 ug/mL. Summed up:
as §3

The nature of assay [7]: In vitro percent inhibition of ConA induced T-cell proliferation at the dose 1 ug/mL. Summed up: as §1
Assay [8] addresses T1, Tumor necrosis factor (Mus musculus). Description: In vitro percent inhibition of tumor necrosis factor, alpha secreted by macrophage at the dose 1 ug/mL. Summed up: as §2
Assay [9] has the same target. Description: In vitro percent inhibition of tumor necrosis factor, alpha secreted by macrophage at the dose 10 ug/mL. Summed up: as §2

We go through 9 compounds from ChEMBL document CHEMBL1139610, “Design, synthesis, and biological evaluation of novel 4-hydro-quinoline-3-carboxamide derivatives as an immunomodulator” (2005).

For `CSc1ccc2c(O)c(C(=O)N(C)c3ccccc3)cnc2c1`, the inhibition at 10 µg/mL in assay [1] was found to be 11.8%; in [4], 17%. Further, the inhibition in assay [2] came to 52.7%; in assay [8] it was 14.6%; in assay [9], 22.2%. Also, the inhibition at 1 µg/mL in assay [3] turned out to be 31.1%; in [7], 26.2%. Moreover, the inhibition at 100 µg/mL turned out to be 76% in assay [5] and 83.5% in assay [6].
Take `CN(C(=O)c1c(O)c2ccccc2n(C)c1=O)c1ccccc1` [ROQUINIMEX]: the inhibition at 10 µg/mL turned out to be 70.6% in assay [1] and 24.6% in [4]. The values for the inhibition in assay [2], in assay [8] and in assay [9] were 27.3%, 9.95% and 18.2%, respectively. For the same compound, the inhibition at 1 µg/mL was 0% in [3] and 58.1% in [7]. The inhibition at 100 µg/mL is 78.5% in assay [5] and 62.7% in assay [6].
Regarding `O=C(O)c1ccc(NC(=O)c2cnc3ccc(Cl)cc3c2O)cc1`, the inhibition at 10 µg/mL turned out to be 61.5% in [1] and 52.9% in assay [4]. The values for the inhibition in assay [2], in [8] and in [9] were -5.35%, 0.78% and 32.1%, respectively. The inhibition at 1 µg/mL in [3] was 17.8%; in assay [7], 12.7%. Also, the inhibition at 100 µg/mL in [5] came to 98.9%; in assay [6], 87%.
As for `COc1ccc2c(O)c(C(=O)N(C)c3ccccc3)cnc2c1`, the inhibition at 10 µg/mL was 29.3% in assay [1] and 24.9% in assay [4]. Moreover, the values for the inhibition in [2], in assay [8] and in assay [9] were 35.7%, 12.1% and 35.7%, respectively. For the same compound, the inhibition at 1 µg/mL in assay [3] came to 41.3%; in [7] it was 36.5%. Besides, the inhibition at 100 µg/mL in assay [5] was determined as 53.7%; in assay [6], 57.5%.
`O=C(Nc1ccc(N(CCO)CCO)cc1)c1cnc2ccccc2c1O`: the values for the inhibition at 10 µg/mL in assay [1] and in assay [4] were 61% and 75.8%, respectively. In addition, the results for the inhibition in assay [2], in [8] and in assay [9] were 30.4%, 1.82% and 12.1%, respectively. The figures for the inhibition at 1 µg/mL in assay [3] and in assay [7] were 38% and 45.8%, respectively. The figures for the inhibition at 100 µg/mL in assay [5] and in assay [6] were 99.1% and 88.5%, respectively.
Consider `CCCN(CCC)C(=O)c1cnc2cc(Cl)ccc2c1O`, for which the inhibition at 10 µg/mL was 49.5% in assay [1] and 18.1% in assay [4]. For the same compound, the inhibition in assay [2] is -4.03%; in [8], 14.7%; in assay [9], 18.4%. In addition, the inhibition at 1 µg/mL in assay [3] was -3.57%; in [7] it was 42.1%. The values for the inhibition at 100 µg/mL in assay [5] and in assay [6] were 51.2% and 12.6%, respectively.
`O=C(Nc1ccccc1)c1cnc2cc(Cl)ccc2c1O`: the inhibition at 10 µg/mL in assay [1] was found to be 32.6%; in [4], 12.3%. Besides, the figures for the inhibition in assay [2], in assay [8] and in [9] were 23.1%, 10.5% and 10.4%, respectively. Moreover, the inhibition at 1 µg/mL in assay [3] was -2.65%; in assay [7], 16.7%. For the same compound, the inhibition at 100 µg/mL in assay [5] was 22.3%; in [6], 27.1%.
On to `CN(C(=O)c1cnc2cc(Cl)ccc2c1O)c1ccccc1`, for which the inhibition at 10 µg/mL in assay [1] is -27.6%; in assay [4], -26.7%. Further, the inhibition in assay [2] came out at 25.6%; in assay [8] it was 18.6%; in assay [9], 5.61%. Also, the inhibition at 1 µg/mL in [3] is -4.33%; in assay [7] it was -24.7%. Moreover, the inhibition at 100 µg/mL in [5] is 41.2%; in assay [6] it was 14.1%.
In the case of `O=C(O)c1ccc(NC(=O)c2cnc3ccccc3c2O)cc1`, the inhibition at 10 µg/mL in assay [1] was determined as 38.8%; in assay [4] it was 4.33%. The inhibition in assay [2] was found to be 27.5%; in [8], 31.2%; in assay [9], 5.61%. Besides, the inhibition at 1 µg/mL in [3] was -1.94%; in assay [7], 28.6%. The inhibition at 100 µg/mL is -20.9% in assay [5] and 28% in assay [6].
